Measurements as given in ChEMBL document CHEMBL1132719, “cycloSal-Pronucleotides of 2'-fluoro-ara- and 2'-fluoro-ribo-2',3'- dideoxyadenosine as a strategy to bypass a metabolic blockade” (J Med Chem, 1999).
pEC50: −log10 of the molar value.

Tests used:
[1] = Partition coefficient (logP); format: physicochemical; conditions: octanol/water
How it was run: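 Compound dissolved in 1-octanol, then an equal volume of water added. Phases were vortexed 10 min and separated by centrifugation. Each phase was analysed by RP-HPLC (UV 260 nm). P was calculated from the peak areas of the aqueous and organic phases.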

CCRF-CEM [2] = assay: Antiviral activity evaluated as the ability to inhibit the replication of HIV-1 in human T-lymphocytic cells (CEM); format: functional, cell-based
How it was run: (§1)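 CEM cells at 4 × 10^5 cells/mL infected with HIV-1 (HTLV-IIIB) or HIV-2 (ROD) at ~100 CCID50 per mL. Virus stocks came from infected MT-4 supernatants. Infected cells were mixed with serial compound dilutions. Giant cell formation was scored microscopically after 4–5 days. EC50 is the 50% effective concentration.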

C3H/3T3 [3] = assay: (§2) Minimal cytotoxic concentration required to cause morphological alteration of C3H/3T3 fibroblast culture cells; format: functional; conditions: Mus musculus
How it was run: (§3)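 C3H/3T3 cells seeded at 20 000 cells/mL and grown 24 h, then infected with 80 focus-forming units of MSV for 120 min. Medium was replaced with fresh medium containing the test compound. Transformation was examined microscopically after 6 days. EC50 is the concentration giving 50% inhibition of transformation. MCC is the minimum concentration causing microscopically visible morphological alteration of the cultures.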

[4] = Selectivity index by CC50 of CEM cells/EC50 of CEM cells against HIV-1; format: functional, CCRF-CEM
[5] = Hydrolysis half life in phosphate buffer.; format: ADME
How it was run: (§4)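 Triester at 0.71 mM final in 25 mM Sørensen phosphate buffer, pH 7.3, 37 °C, with AZT as internal standard. Aliquots were frozen in liquid air, then analysed by RP-HPLC (UV 260 nm). k was taken from the slope of the log degradation curve of the starting triester and t1/2 derived from k. Values are the mean of duplicates, in hours.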

CCRF-CEM [6] = assay: Antiviral activity evaluated as the ability to inhibit the replication of HIV-2 in human T-lymphocytic cells (CEM); format: functional, cell-based; how it was run: as §1
C3H/3T3 [7] = assay: (§5) Effect of compound against Moloney murine sarcoma virus (MSV)-induced transformation of C3H/3T3 embryo murine fibroblasts; format: functional, cell-based; conditions: Mus musculus; how it was run: as §3
CCRF-CEM [8] = assay: Cytotoxic concentration in Wild Type CEM cells; format: functional; conditions: Homo sapiens
C3H/3T3 [9] = assay: as §5; format: functional, cell-based; conditions: Mus musculus; remark: listed apart in the source
How it was run: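 C3H/3T3 murine embryo fibroblasts seeded at 20 000 cells/mL, incubated 24 h, then infected for 120 min with 80 focus-forming units of Moloney murine sarcoma virus. Medium then replaced with fresh medium containing serial compound concentrations. Cell transformation scored microscopically after 6 days; EC50 taken as the concentration giving 50% inhibition of virus-induced transformation.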

C3H/3T3 [10] = assay: as §2; format: functional; conditions: Mus musculus; remark: listed apart in the source
[11] = Hydrolysis half life in phosphate buffer; format: ADME; how it was run: as §4

Row | SMILES | logP [1] | pEC50 (CCRF-CEM [2]) | MCC (C3H/3T3 [3]) [µM] | SI [4] | half-life [5] [h] | pEC50 (CCRF-CEM [6]) | pEC50 (C3H/3T3 [7]) | CC50 (CCRF-CEM [8]) [µM] | pEC50 (C3H/3T3 [9]) | MCC (C3H/3T3 [10]) [µM] | half-life [11] [h]
1 | Cc1cccc2c1OP(=O)(OC[C@@H]1C[C@@H](F)[C@H](n3cnc4c(N)ncnc43)O1)OC2 (stereo not given in full) | 0.93 | 4.93 | > 50 | 10 | 23.4 | 4.90 | 5.55 | 118 | – | – | –
2 | Nc1ncnc2c1ncn2[C@H]1CC[C@@H](CO)O1 | – | 5.36 | – | >57 | – | 5.34 | – | > 250 | 4.41 | > 50 | –
3 | Nc1ncnc2c1ncn2C1OC(COP2(=O)OCc3ccccc3O2)C[C@@H]1F (stereo not given in full) | 0.95 | 5.34 | > 50 | 74 | – | 5.73 | 5.77 | 137 | – | – | 8.9
4 | Cc1cccc2c1OP(=O)(OCC1C[C@H](F)C(n3cnc4c(O)ncnc43)O1)OC2 (stereo not given in full) | 0.51 | 5.45 | > 50 | 26 | 22.2 | 5.45 | < 4.30 | > 250 | – | – | –
5 | Nc1ncnc2c1ncn2C1OC(COP2(=O)OCc3ccccc3O2)C[C@H]1F (stereo not given in full) | 0.72 | 4.72 | > 50 | >19 | 8.4 | 4.89 | 5.33 | > 250 | – | – | –
6 | COc1ccc2c(c1)COP(=O)(OCC1C[C@@H](F)C(n3cnc4c(N)ncnc43)O1)O2 (stereo not given in full) | 0.71 | 4.70 | – | >12 | 12.3 | 4.60 | – | > 250 | – | – | –
7 | OCC1C[C@@H](F)C(n2cnc3c(O)ncnc32)O1 (stereo not given in full) | -0.96 | < 3.60 | > 50 | – | – | < 3.60 | < 4.30 | > 250 | – | – | –
8 | Cc1cccc2c1OP(=O)(OCC1C[C@@H](F)C(n3cnc4c(O)ncnc43)O1)OC2 (stereo not given in full) | 0.24 | 4.12 | > 50 | >8 | 22.7 | 4.50 | < 4.30 | > 250 | – | – | –
9 | OCC1C[C@H](F)C(n2cnc3c(O)ncnc32)O1 (stereo not given in full) | -1.19 | 4.38 | > 50 | >8 | – | 4.52 | < 4.30 | > 250 | – | – | –
10 | COc1ccc2c(c1)COP(=O)(OCC1C[C@H](F)C(n3cnc4c(N)ncnc43)O1)O2 (stereo not given in full) | 1.04 | 5.82 | – | – | 13 | 5.25 | – | 121 | – | – | –
11 | Cc1cccc2c1OP(=O)(OC[C@@H]1C[C@H](F)C(n3cnc4c(N)ncnc43)O1)OC2 (single isomer, unassigned) | 1.29 | 5.44 | – | 44 | 21.6 | 5.48 | – | 146 | – | – | –
12 | Nc1ncnc2c1ncn2[C@@H]1OC(CO)C[C@H]1F (single isomer, unassigned) | -0.2 | < 3.60 | – | – | – | < 3.60 | – | > 250 | < 4.30 | > 50 | –
13 | Nc1ncnc2c1ncn2[C@@H]1O[C@H](CO)C[C@@H]1F [LODENOSINE] | -0.16 | 4.44 | – | >6.8 | – | 4.40 | – | > 250 | < 4.30 | > 50 | –
14 | Cc1cn([C@H]2C=C[C@@H](CO)O2)c(=O)[nH]c1=O [STAVUDINE] | – | – | – | – | – | – | – | 56 | – | – | –
